From ChEMBL document CHEMBL1671817, “Synthesis of cationic antimicrobial β(2,2)-amino acid derivatives with potential for oral administration” (J Med Chem, 2011) come the findings set out here.

≈ marks a conversion by molar mass, not a printed value. Calls of active or inactive are those of the source. The rule behind the calls is not given here.

A short description of data set [1]: Therapeutic index, ratio of EC50 for human RBC hemolytic activity to MIC for Pseudomonas aeruginosa ATCC 27853. The note with it: human red blood cells (RBC), read-out: TI. In a few lines: (§1)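 Index taken as hemolytic EC50 divided by MIC for each strain. Hemolysis: human RBCs from heparinized blood, washed with 37 °C PBS, diluted to 10% hematocrit. Cells exposed at 1% v/v final to compound in PBS at 1–1000 μg/mL for 1 h at 37 °C with agitation. Hemoglobin read by supernatant A405 against PBS and 0.1% Triton X-100 controls. MICs in duplicate at 0.5–200 μg/mL.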

For the next data set, the system named is Pseudomonas aeruginosa. As to the kind of experiment: Antimicrobial activity against Pseudomonas aeruginosa ATCC 27853. It counts as functional.
The next data set deals with Escherichia coli. As to the kind of experiment: Antimicrobial activity against Escherichia coli ATCC 25922. It counts as functional.
The test system of data set [2] is Staphylococcus epidermidis. As to the kind of experiment: Antimicrobial activity against methicillin-resistant Staphylococcus epidermidis ATCC 27626. It counts as functional. In a few lines:
(§2)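 MIC screen run at a contract lab. Each compound, as its ditrifluoroacetate salt, tested in duplicate at 200, 100, 50, 35, 15, 10, 5, 2.5, 1 and 0.5 μg/mL. Molar values calculated from the salt form. Gentamicin used as positive control.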

A short description of data set [3]: Therapeutic index, ratio of EC50 for human RBC hemolytic activity to MIC for Staphylococcus aureus ATCC 25923. The note with it: human red blood cells (RBC), read-out: TI. In a few lines: as §1
A short description of data set [4]: Hemolytic activity against human RBC assessed as hemoglobin release after 1 hr. The note with it: Erythrocyte. It counts as ADME, cell-based. In a few lines: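 Heparinized human blood freed of plasma by centrifugation, washed three times in 37 °C PBS, diluted to 10% hematocrit and added to compound in PBS (1–1000 μg/mL) to 1% v/v erythrocytes. PBS negative, 0.1% v/v Triton X-100 positive control.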

A short description of data set [5]: Therapeutic index, ratio of EC50 for human RBC hemolytic activity to MIC for Escherichia coli ATCC 25922. The note with it: human red blood cells (RBC), read-out: TI. In a few lines: as §1
Data set [6] has as its system Staphylococcus aureus. In words: Antimicrobial activity against methicillin-resistant Staphylococcus aureus ATCC 33591. Type of data set: functional. In a few lines:
as §2

Data set [7] in a line: Therapeutic index, ratio of EC50 for human RBC hemolytic activity to MIC for methicillin-resistant Staphylococcus epidermidis ATCC 27626. Conditions: human red blood cells (RBC), read-out: TI. In a few lines: as §1
Data set [8] deals with Staphylococcus aureus. As to the kind of experiment: Antimicrobial activity against Staphylococcus aureus ATCC 25923. It counts as functional.
A short description of data set [9]: Therapeutic index, ratio of EC50 for human RBC hemolytic activity to MIC for methicillin-resistant Staphylococcus aureus ATCC 33591. The note with it: human red blood cells (RBC), read-out: TI. An outline of the steps:
as §1

A short description of data set [10]: Permeability of the compound across phospholipid vesicle based barrier model at pH 7.4. Type of data set: ADME. In a few lines:
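Passive diffusion through phospholipid vesicle-based barriers (egg lipid extract, ~82% phosphatidylcholine) on filter inserts at room temperature. Donor in phosphate buffer pH 7.4, or pH 5.5 for a poorly soluble compound; acceptor always pH 7.4. Inserts moved to fresh acceptor wells; UV 230 nm at 1, 2, 3, 3.5, 4, 4.5, 5 h; barrier resistance checked afterwards.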

Data set [11] relates to Staphylococcus aureus. As to the kind of experiment: Antimicrobial activity against Staphylococcus aureus assessed as cell wall mesosome structure and septum of bacteria at 117 uM after 3 hrs by transmission electron microscopy. It counts as functional, organism-based.
Data set [12] concerns Staphylococcus aureus. As to the kind of experiment: Antimicrobial activity against Staphylococcus aureus assessed as cell wall mesosome structure and septum of bacteria at 234 uM after 2 hrs by transmission electron microscopy. It counts as functional, organism-based.

On to `CN(C)CCNC(=O)C(CN)(Cc1ccc(C(C)(C)C)cc1)Cc1ccc(C(C)(C)C)cc1.O=C(O)C(F)(F)F.O=C(O)C(F)(F)F`, for which the selectivity ratio is 3.7 in data set [1]; 37 in [3]; 37 in [5]; 74 in data set [7]; 37 in [9]. The MIC in the data set on Pseudomonas aeruginosa amounted to 74 µM; in the data set on Escherichia coli it was 7.4 µM; in [2], 3.7 µM; with Staphylococcus aureus [6], 7.4 µM; against Staphylococcus aureus [8], 7.4 µM. Moreover, in data set [4], the EC50 is 274 µM.
As to `CN1CCN(C(=O)C(CN)(CCCc2ccccc2)CCCc2ccccc2)CC1`, the MIC (with Escherichia coli; in [2]; in the data set on Staphylococcus aureus [6]; against Staphylococcus aureus [8]) was 315 µM (≈ 128 µg/mL) throughout.
As to `CN(C)CCN1CCN(C(=O)C(CN)(Cc2ccc3ccccc3c2)Cc2ccc3ccccc3c2)CC1.O=C(O)C(F)(F)F.O=C(O)C(F)(F)F`, the MIC worked out at 48 µM in the data set on Escherichia coli, 14 µM in data set [2], 3.4 µM against Staphylococcus aureus [6] and 20 µM against Staphylococcus aureus [8]. For the same compound, in data set [10], the permeability entry is “permeable”. In addition, the selectivity ratio turned out to be 20 in data set [3], 8.5 in [5], 29 in [7] and 120 in [9]. Moreover, the EC50 in data set [4] is 409 µM.
`CN(C)CCN1CCN(C(=O)C(CN)(Cc2ccc(C(F)(F)F)cc2)Cc2ccc(C(F)(F)F)cc2)CC1.O=C(O)C(F)(F)F.O=C(O)C(F)(F)F`: the MIC against Escherichia coli came to 129 µM; in data set [2], 65 µM; against Staphylococcus aureus [6], 6.5 µM; with Staphylococcus aureus [8], 45 µM. In addition, the selectivity ratio in data set [3] came to 25; in data set [5], 8.6; in data set [7] it was 17; in data set [9], 172. Also, the EC50 in data set [4] was found to be 1120 µM.
In the case of `CC(C)(C)c1ccc(CC(CN)(Cc2ccc(C(C)(C)C)cc2)C(=O)NCCN)cc1.O=C(O)C(F)(F)F.O=C(O)C(F)(F)F`, the selectivity ratio in [1] was found to be 0.8; in data set [3] it was 4.7; in data set [5] it was 2.3; in [7], 4.7; in data set [9], 4.7. Also, the MIC in the data set with Pseudomonas aeruginosa was determined as 23 µM; against Escherichia coli, 7.7 µM; in data set [2], 3.8 µM; in the data set on Staphylococcus aureus [6], 3.8 µM; with Staphylococcus aureus [8], 3.8 µM. Besides, in data set [4], the EC50 is 18 µM.
Turning to `CN(C)CCN1CCN(C(=O)C(CN)(Cc2ccc(C(C)(C)C)cc2)Cc2ccc(C(C)(C)C)cc2)CC1.O=C(O)C(F)(F)F.O=C(O)C(F)(F)F`, the selectivity ratio in data set [1] was found to be 1.3; in data set [3], 26; in data set [5] it was 26; in data set [7], 26; in data set [9] it was 26. Also, the MIC came out at 255 µM with Pseudomonas aeruginosa; 13 µM in the data set on Escherichia coli; 13 µM in data set [2]; 13 µM against Staphylococcus aureus [6]; 13 µM with Staphylococcus aureus [8]. Further, the EC50 in data set [4] turned out to be 337 µM.
On to `CN(C)CCNC(=O)C(CN)(Cc1ccc2ccccc2c1)Cc1ccc2ccccc2c1.O=C(O)C(F)(F)F.O=C(O)C(F)(F)F`, for which the selectivity ratio in data set [1] came to 0.4; in data set [3], 16; in [5], 5.1; in [7], 16; in data set [9] it was 16. The minimum inhibitory concentration (MIC) in the data set with Pseudomonas aeruginosa stood at 300 µM; with Escherichia coli, 23 µM; in [2] it was 7.5 µM; in the data set with Staphylococcus aureus [6], 7.5 µM; against Staphylococcus aureus [8] it was 7.5 µM. The permeability entry in data set [10] is “permeable”. Moreover, in data set [4], the EC50 was 117 µM.
As for `CN1CCN(C(=O)C(CN)(Cc2ccc(C(F)(F)F)cc2)Cc2ccc(C(F)(F)F)cc2)CC1.O=C(O)C(F)(F)F.O=C(O)C(F)(F)F`, the MIC in the data set on Escherichia coli is 70 µM; in data set [2], 70 µM; in the data set with Staphylococcus aureus [6] it was 14 µM; in the data set with Staphylococcus aureus [8] it was 49 µM. The selectivity ratio was determined as 11 in data set [3], 7.5 in [5], 7.5 in data set [7] and 38 in data set [9]. Further, the EC50 in data set [4] came out at 525 µM.
In the case of `CN1CCN(C(=O)C(CN)(Cc2ccc(C(C)(C)C)cc2)Cc2ccc(C(C)(C)C)cc2)CC1.O=C(O)C(F)(F)F.O=C(O)C(F)(F)F`, the selectivity ratio in data set [1] worked out at 1.2; in data set [3], 23; in [5], 23; in data set [7], 48; in data set [9] it was 23. Also, the MIC against Pseudomonas aeruginosa is 289 µM; against Escherichia coli it was 15 µM; in data set [2], 7.2 µM; against Staphylococcus aureus [6], 15 µM; with Staphylococcus aureus [8] it was 15 µM. The EC50 in [4] is 348 µM.
Take `CN(C)CCN1CCN(C(=O)C(CN)(CCCc2ccccc2)CCCc2ccccc2)CC1`: the MIC in the data set on Escherichia coli was determined as 289 µM (≈ 134 µg/mL); in data set [2] it was 72 µM (≈ 33.5 µg/mL); against Staphylococcus aureus [6], 72 µM (≈ 33.5 µg/mL); against Staphylococcus aureus [8], 289 µM (≈ 134 µg/mL).
As for `NCCNC(=O)C(CN)(CCCc1ccccc1)CCCc1ccccc1.O=C(O)C(F)(F)F.O=C(O)C(F)(F)F`, the MIC is 336 µM in the data set on Escherichia coli, 25 µM in data set [2], 59 µM in the data set on Staphylococcus aureus [6] and 71 µM in the data set with Staphylococcus aureus [8]. Further, the selectivity ratio worked out at 19 in data set [3], 4.1 in data set [5], 55 in data set [7] and 23 in data set [9]. In addition, in data set [4], the EC50 stood at 1380 µM.
For the compound `CN(C)CCNC(=O)C(CN)(CCCc1ccccc1)CCCc1ccccc1.O=C(O)C(F)(F)F.O=C(O)C(F)(F)F`, the MIC against Escherichia coli was found to be 160 µM; in data set [2], 56 µM; in the data set with Staphylococcus aureus [6], 56 µM; against Staphylococcus aureus [8], 56 µM. The selectivity ratio in data set [3] came out at 9.1; in data set [5], 3.2; in [7] it was 9.1; in data set [9], 9.1. Besides, the EC50 in data set [4] came to 507 µM.
For `CN(C)CCNC(=O)C(CN)(Cc1ccc(C(F)(F)F)cc1)Cc1ccc(C(F)(F)F)cc1.O=C(O)C(F)(F)F.O=C(O)C(F)(F)F`, the minimal inhibitory concentration (MIC) against Escherichia coli was found to be 50 µM; in [2] it was 21 µM; against Staphylococcus aureus [6], 7.1 µM; against Staphylococcus aureus [8], 14 µM. In addition, the selectivity ratio turned out to be 33 in data set [3], 9.4 in data set [5], 22 in data set [7] and 66 in data set [9]. Further, in data set [4], the EC50 is 468 µM.
Turning to `CN1CCN(C(=O)C(CN)(Cc2ccc3ccccc3c2)Cc2ccc3ccccc3c2)CC1.O=C(O)C(F)(F)F.O=C(O)C(F)(F)F`, the MIC against Escherichia coli came out at 22 µM; in data set [2], 15 µM; against Staphylococcus aureus [6], 7.4 µM; in the data set with Staphylococcus aureus [8], 15 µM. Besides, the permeability entry in data set [10] is “permeable”. Further, the selectivity ratio was 20 in data set [3], 14 in data set [5], 20 in data set [7] and 41 in data set [9]. Also, the EC50 in [4] was found to be 303 µM.
`NCCNC(=O)C(CN)(Cc1ccc(C(F)(F)F)cc1)Cc1ccc(C(F)(F)F)cc1.O=C(O)C(F)(F)F.O=C(O)C(F)(F)F`: the MIC worked out at 52 µM with Escherichia coli, 15 µM in data set [2], 7.4 µM in the data set with Staphylococcus aureus [6] and 15 µM against Staphylococcus aureus [8]. Moreover, the selectivity ratio in data set [3] was determined as 28; in [5], 8; in data set [7] it was 28; in data set [9] it was 57. For the same compound, the EC50 in data set [4] was 425 µM.
Turning to `NCCNC(=O)C(CN)(Cc1ccc2ccccc2c1)Cc1ccc2ccccc2c1.O=C(O)C(F)(F)F.O=C(O)C(F)(F)F`, the selectivity ratio came to 8.3 in data set [1]; 117 in data set [3]; 19 in data set [5]; 117 in [7]; 59 in data set [9]. The result in the data set on Staphylococcus aureus [11] and in the data set with Staphylococcus aureus [12] was Active. Moreover, the MIC was found to be 55 µM against Pseudomonas aeruginosa; 24 µM in the data set on Escherichia coli; 3.9 µM in data set [2]; 7.8 µM in the data set on Staphylococcus aureus [6]; 3.9 µM with Staphylococcus aureus [8]. Further, the EC50 in [4] came out at 457 µM.
